{
  "source": "paper PMC6387783",
  "about": "(Chemistry & biodiversity, 2018)",
  "key": {"mice": {"test_system": "mice", "settings": "intravenous (tail-vein injection), ref [1]; cited from earlier work"}, "HEK293 cells": {"test_system": "HEK293 cells", "assay_type": "cell-based, human", "settings": "peptide 2 μM with R18 1 μM vs peptide alone, HBSS, 10 min, 37 °C", "how_it_was_run": "(§1)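 Cells are seeded in μ-slide wells at 20% confluency (HEK293 in poly-L-lysine-coated wells) and grown 24 h, then washed with HBSS (Ca/Mg). Test peptide at 2 μM in HBSS, alone or with R18 1 μM, 10 min, 37 °C, dark; negative control R18 only. Cells washed five times, then live spinning-disk confocal imaging at 37 °C (FAM ex 488 nm, em 525/50 nm). Single-cell intensities background-corrected and normalized to control mean; 30 cells/condition; Kruskal–Wallis test.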"}, "MCF-7 cells": {"test_system": "MCF-7 cells", "assay_type": "cell-based, human", "settings": "peptide 2 μM with R18 1 μM vs peptide alone, HBSS, 10 min, 37 °C", "how_it_was_run": "as §1"}},
  "data": [
    {"substance": "FAM-octaarginine amide [compound 1]", "values": [
      {"measurement": "toxicity", "setting": "mice", "result": "highly toxic"},
      {"measurement": "effect of membrane dye R18 on peptide permeation", "setting": "HEK293 cells", "result": "significantly intensified permeation"},
      {"measurement": "effect of membrane dye R18 on peptide permeation", "setting": "MCF-7 cells", "result": "significantly intensified permeation"}
    ]}
  ]
}
